The target in data set [1] is 5'-AMP-activated protein kinase catalytic subunit alpha-2 (Homo sapiens) (UniProt P54646). Kind of data set: Inhibition of recombinant full length human AMPKalpha2 at 1 uM using AMARAASAAALAR as substrate incubated for 40 mins in presence of [gamma-33P]-ATP by scintillation counting method relative to control. The gist of the method:
(§1)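 Kinase panel profiling at 1 μM performed by Eurofins KinaseProfiler; percent inhibition reported as mean of two independent experiments.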

Data set [2] has as its target Ribosomal protein S6 kinase alpha-2 (Homo sapiens) (UniProt Q15349). In words: Inhibition of recombinant human full length RSK3 at 1 uM using KKKNRTLSVA as substrate incubated for 40 mins in presence of [gamma-33P]-ATP by scintillation counting method relative to control.
Data set [3] deals with Ribosomal protein S6 kinase alpha-5 (Homo sapiens) (UniProt O75582). Kind of data set: Inhibition of recombinant human MSK1 (2 to end residues) at 1 uM using GRPRTSSFAEGKK as substrate incubated for 40 mins in presence of [gamma-33P]-ATP by scintillation counting method relative to control.
Data set [4] deals with Dual specificity mitogen-activated protein kinase kinase 4 (Mus musculus) (UniProt P47809). In words: Inhibition of recombinant mouse MKK4 (34 to end residues) at 1 uM using unactive JNK1a1 as substrate incubated for 40 mins in presence of [gamma-33P]-ATP by scintillation counting method relative to control.
Data set [5] has as its target Vascular endothelial growth factor receptor 2 (Homo sapiens, UniProt P35968). In words: Inhibition of recombinant human VEGFR2 (790 to end residues) using myelin ba as substrate incubated for 40 mins by [gamma-33P]-ATP based radiometric assay.
The target in data set [6] is Cytoplasmic tyrosine-protein kinase BMX (Homo sapiens) (UniProt P51813). In words: Inhibition of recombinant full length human BMX at 1 uM using poly(Glu, Tyr) 4:1 as substrate incubated for 40 mins in presence of [gamma-33P]-ATP by scintillation counting method relative to control. The gist of the method:
as §1

Data set [7] deals with CDK4/Cyclin D3 (Homo sapiens) (UniProt P11802+P30281). In words: Inhibition of recombinant human full length CDK4/cyclinD3 at 1 uM using Rb fragment as substrate incubated for 40 mins in presence of [gamma-33P]-ATP by scintillation counting method relative to control. Format: protein-complex assay.
Data set [8] is described as follows: Toxicity in NOD/SCID BALB/c mouse xenografted with human SiHa cells assessed as effect on blood parameter by measuring WBC content at 40 mg/kg, po administered once two days for 4 times by hematology analyzer. The format is organism-based. Conditions: in vivo. A general note: In xenograft studies the graft and the host belong to different species.
In the next data set the test system is HeLa. In words: Induction of apoptosis in human HeLa cells assessed as increase in late apoptotic cells at 20 to 40 nM incubated for 48 hrs by annexin V FITC and propidium iodide staining based flow cytometry. Format: functional, cell-based. The gist of the method:
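Cells were treated for 48 h, stained with FITC Annexin V and PI, and analyzed by flow cytometry to count early and late apoptotic cells.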
In general terms: In flow cytometry, cells or beads pass a laser one at a time.

Data set [9] can be described thus: Toxicity in NOD/SCID BALB/c mouse xenografted with human SiHa cells assessed as toxic effects in lungs at 40 mg/kg, po administered for 48 hrs by hematoxylin and eosin staining method. Format: organism-based. As to conditions: in vivo.
The target of data set [10] is Rhodopsin kinase GRK1 (Homo sapiens) (UniProt Q15835). Kind of data set: Inhibition of recombinant human full length GRK1 at 1 uM using KKKKERLLDDRHDSGLDSMKDEE as substrate incubated for 40 mins in presence of [gamma-33P]-ATP by scintillation counting method relative to control.
Data set [11] concerns the target Tyrosine-protein kinase HCK (Homo sapiens) (UniProt P08631). Kind of data set: Inhibition of recombinant human HCK (230 to 497 residues) at 1 uM using GGMEDIYFEFMGGKKK as substrate incubated for 40 mins in presence of [gamma-33P]-ATP by scintillation counting method relative to control.
Data set [12] in a line: Volume of distribution in Sprague-Dawley rat at 10 mg/kg, iv by HPLC-MS analysis. Conditions: in vivo. Format: ADME, organism-based.
Data set [13] addresses Bone morphogenetic protein receptor type-2 (Homo sapiens) (UniProt Q13873). In words: Inhibition of recombinant human BMPR2 (172 to 734 residues) at 1 uM using myelin ba as substrate incubated for 120 mins in presence of [gamma-33P]-ATP by scintillation counting method relative to control. The gist of the method: as §1
For data set [14], the system named is SiHa. In words: Induction of apoptosis in human SiHa cells assessed as increase in early apoptotic cells at 20 to 40 nM incubated for 48 hrs by annexin V FITC and propidium iodide staining based flow cytometry. Format: functional, cell-based. The gist of the method: (§2)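 Annexin V-FITC/PI double staining with flow-cytometric readout. MDA-MB-231, T-47D, SiHa and HeLa cells were treated with graded concentrations for 48 h. MDA-MB-231 and T-47D were grown in DMEM and SiHa in 1640 medium, each with 10% FBS and 1% penicillin/streptomycin at 37°C under 5% CO2. Early- and late-stage apoptotic fractions were scored.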

In data set [15] the target is Leukocyte tyrosine kinase receptor (Homo sapiens) (UniProt P29376). Kind of data set: Inhibition of recombinant human LTK (450 to end residues) at 1 uM using GEEPLYWSFPAKKK as substrate incubated for 40 mins in presence of [gamma-33P]-ATP by scintillation counting method relative to control. The gist of the method:
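Tested at a single 1 uM in an outsourced commercial kinase-profiling panel, read as percent inhibition. Each value is the mean of two independent experiments.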

Data set [16] deals with Tyrosine-protein kinase ZAP-70 (Homo sapiens) (UniProt P43403). In words: Inhibition of recombinant human full length ZAP70 at 1 uM using poly(Glu, Tyr) 4:1 as substrate incubated for 40 mins in presence of [gamma-33P]-ATP by scintillation counting method relative to control.
The subject of data set [17] is Proto-oncogene tyrosine-protein kinase receptor Ret (Homo sapiens), P07949 [V804M]. Kind of data set: Inhibition of recombinant human RET V804M mutant (658 to end residues) at 1 uM using KKKVSRSGLYRSPSMPENLNRPR as substrate incubated for 40 mins in presence of [gamma-33P]-ATP by scintillation counting method relative to control.
In another data set the test system is MDA-MB-231. In words: Induction of apoptosis in human MDA-MB-231 cells at 40 nM incubated for 48 hrs by annexin V FITC and propidium iodide staining based flow cytometry. The format is functional, cell-based. The gist of the method: as §2
For a further data set, the system named is T47D. Kind of data set: Induction of apoptosis in human T47D cells assessed as decrease in Bcl2 expression at 40 nM incubated for 48 hrs by Western blot analysis. Format: functional, cell-based. The gist of the method: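 Cancer cells were exposed to graded concentrations for 48 h, washed three times in PBS and lysed in RIPA buffer. Immunoblots were probed with anti-Rb, anti-phospho-Rb, anti-Ki67 and anti-Bcl-2, each at 1:1000. β-actin served as loading control.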

Data set [18] relates to SiHa. In words: Antiproliferative activity against human SiHa cells assessed as reduction in cell viability at 80 nM incubated for 48 hrs by EdU staining based laser scanning confocal microscopy. Format: functional. The gist of the method:
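Cells, 5×10^4, were seeded in 24-well plates and treated for 48 h. They were then labeled using an EdU Apollo 488 imaging kit with Hoechst 33342 nuclear stain and imaged by laser scanning confocal microscopy. Percent EdU-positive cells = EdU-positive/Hoechst-stained × 100%.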

SMILES strings stand for the structures. pIC50: −log10 of the molar value. Activity calls are given as the source filed them. No cut-off for these calls is given here.

Chain of Cytoplasmic tyrosine-protein kinase BMX (Homo sapiens) (P51813 whole entry): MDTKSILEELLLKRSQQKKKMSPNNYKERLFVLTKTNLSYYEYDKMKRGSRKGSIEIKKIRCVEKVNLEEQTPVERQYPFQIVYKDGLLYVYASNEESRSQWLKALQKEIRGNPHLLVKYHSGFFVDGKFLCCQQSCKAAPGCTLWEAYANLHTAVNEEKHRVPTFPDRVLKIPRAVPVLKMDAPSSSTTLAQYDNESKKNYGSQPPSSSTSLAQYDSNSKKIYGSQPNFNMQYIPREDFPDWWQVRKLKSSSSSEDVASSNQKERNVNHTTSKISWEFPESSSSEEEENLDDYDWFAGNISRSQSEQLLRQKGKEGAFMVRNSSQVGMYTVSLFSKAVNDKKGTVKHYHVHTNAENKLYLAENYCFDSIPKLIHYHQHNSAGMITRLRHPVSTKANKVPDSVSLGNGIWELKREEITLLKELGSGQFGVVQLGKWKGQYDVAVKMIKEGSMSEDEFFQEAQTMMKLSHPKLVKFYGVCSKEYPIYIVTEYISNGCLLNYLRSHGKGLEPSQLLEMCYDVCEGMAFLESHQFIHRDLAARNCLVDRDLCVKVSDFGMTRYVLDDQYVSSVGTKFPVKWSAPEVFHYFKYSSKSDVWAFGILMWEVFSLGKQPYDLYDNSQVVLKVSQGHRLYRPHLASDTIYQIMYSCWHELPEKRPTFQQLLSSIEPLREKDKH
Chain of Ribosomal protein S6 kinase alpha-5 (Homo sapiens) (O75582 whole entry, looked up): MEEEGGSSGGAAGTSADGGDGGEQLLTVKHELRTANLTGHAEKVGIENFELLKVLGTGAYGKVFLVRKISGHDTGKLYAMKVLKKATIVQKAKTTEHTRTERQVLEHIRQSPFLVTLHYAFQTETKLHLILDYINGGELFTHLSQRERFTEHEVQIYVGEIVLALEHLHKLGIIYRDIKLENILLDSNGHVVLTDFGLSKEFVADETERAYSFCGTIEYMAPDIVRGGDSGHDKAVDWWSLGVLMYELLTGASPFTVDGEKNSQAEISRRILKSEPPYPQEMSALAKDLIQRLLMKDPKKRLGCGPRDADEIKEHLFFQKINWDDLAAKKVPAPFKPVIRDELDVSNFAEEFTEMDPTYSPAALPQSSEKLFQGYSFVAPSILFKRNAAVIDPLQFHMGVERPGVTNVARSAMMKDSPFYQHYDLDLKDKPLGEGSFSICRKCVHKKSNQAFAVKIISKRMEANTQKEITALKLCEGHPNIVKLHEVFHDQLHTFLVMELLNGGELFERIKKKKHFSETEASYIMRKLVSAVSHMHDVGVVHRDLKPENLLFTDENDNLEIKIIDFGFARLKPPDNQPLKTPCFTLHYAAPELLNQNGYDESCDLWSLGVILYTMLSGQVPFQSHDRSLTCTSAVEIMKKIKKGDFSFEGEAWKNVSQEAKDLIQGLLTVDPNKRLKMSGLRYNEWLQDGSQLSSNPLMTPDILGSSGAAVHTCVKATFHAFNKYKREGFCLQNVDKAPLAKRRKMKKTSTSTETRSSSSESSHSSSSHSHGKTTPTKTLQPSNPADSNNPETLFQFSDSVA
Chain of Leukocyte tyrosine kinase receptor (Homo sapiens) (P29376 whole entry): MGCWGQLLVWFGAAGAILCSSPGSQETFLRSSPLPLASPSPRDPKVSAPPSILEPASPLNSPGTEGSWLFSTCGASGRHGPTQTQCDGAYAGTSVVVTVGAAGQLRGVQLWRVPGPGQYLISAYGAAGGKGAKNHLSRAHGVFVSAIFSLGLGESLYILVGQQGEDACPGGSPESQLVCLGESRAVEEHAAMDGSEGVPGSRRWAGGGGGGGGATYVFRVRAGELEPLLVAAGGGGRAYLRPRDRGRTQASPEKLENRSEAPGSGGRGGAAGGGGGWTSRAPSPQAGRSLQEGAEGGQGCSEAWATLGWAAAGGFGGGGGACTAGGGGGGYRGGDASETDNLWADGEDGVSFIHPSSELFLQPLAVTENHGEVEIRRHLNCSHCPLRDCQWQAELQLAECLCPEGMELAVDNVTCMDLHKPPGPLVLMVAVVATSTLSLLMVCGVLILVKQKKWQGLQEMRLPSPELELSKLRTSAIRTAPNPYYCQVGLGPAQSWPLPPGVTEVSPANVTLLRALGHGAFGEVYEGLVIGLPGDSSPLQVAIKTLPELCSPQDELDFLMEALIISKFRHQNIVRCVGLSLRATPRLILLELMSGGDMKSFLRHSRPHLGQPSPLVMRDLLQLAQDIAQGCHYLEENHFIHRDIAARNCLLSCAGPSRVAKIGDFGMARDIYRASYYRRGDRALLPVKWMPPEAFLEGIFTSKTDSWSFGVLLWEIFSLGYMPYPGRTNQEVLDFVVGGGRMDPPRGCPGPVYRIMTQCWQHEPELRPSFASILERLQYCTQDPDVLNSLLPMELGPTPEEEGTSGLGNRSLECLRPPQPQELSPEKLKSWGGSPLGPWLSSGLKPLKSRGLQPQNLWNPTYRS
Chain of Ribosomal protein S6 kinase alpha-2 (Homo sapiens) (Q15349 whole entry): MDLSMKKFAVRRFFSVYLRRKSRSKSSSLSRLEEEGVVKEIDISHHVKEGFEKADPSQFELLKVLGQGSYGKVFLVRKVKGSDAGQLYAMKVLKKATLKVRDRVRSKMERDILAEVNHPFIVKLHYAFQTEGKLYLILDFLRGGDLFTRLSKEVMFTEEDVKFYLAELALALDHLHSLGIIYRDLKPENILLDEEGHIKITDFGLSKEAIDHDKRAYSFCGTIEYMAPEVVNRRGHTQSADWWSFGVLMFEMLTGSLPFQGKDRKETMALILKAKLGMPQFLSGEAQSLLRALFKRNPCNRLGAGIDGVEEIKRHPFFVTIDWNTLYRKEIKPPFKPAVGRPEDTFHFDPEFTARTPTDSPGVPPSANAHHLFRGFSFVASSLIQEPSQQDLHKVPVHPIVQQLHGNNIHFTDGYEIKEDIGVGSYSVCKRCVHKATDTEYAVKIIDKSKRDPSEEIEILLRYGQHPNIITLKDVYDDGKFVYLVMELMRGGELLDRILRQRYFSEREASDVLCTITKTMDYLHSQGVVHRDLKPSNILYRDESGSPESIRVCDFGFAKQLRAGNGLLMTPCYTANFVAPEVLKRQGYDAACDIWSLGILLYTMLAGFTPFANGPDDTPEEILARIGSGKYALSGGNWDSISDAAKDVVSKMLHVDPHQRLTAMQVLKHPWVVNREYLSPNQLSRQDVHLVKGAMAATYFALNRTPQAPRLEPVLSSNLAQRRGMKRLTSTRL
Chain of Bone morphogenetic protein receptor type-2 (Homo sapiens) (Q13873 whole entry, the tested form may be a part): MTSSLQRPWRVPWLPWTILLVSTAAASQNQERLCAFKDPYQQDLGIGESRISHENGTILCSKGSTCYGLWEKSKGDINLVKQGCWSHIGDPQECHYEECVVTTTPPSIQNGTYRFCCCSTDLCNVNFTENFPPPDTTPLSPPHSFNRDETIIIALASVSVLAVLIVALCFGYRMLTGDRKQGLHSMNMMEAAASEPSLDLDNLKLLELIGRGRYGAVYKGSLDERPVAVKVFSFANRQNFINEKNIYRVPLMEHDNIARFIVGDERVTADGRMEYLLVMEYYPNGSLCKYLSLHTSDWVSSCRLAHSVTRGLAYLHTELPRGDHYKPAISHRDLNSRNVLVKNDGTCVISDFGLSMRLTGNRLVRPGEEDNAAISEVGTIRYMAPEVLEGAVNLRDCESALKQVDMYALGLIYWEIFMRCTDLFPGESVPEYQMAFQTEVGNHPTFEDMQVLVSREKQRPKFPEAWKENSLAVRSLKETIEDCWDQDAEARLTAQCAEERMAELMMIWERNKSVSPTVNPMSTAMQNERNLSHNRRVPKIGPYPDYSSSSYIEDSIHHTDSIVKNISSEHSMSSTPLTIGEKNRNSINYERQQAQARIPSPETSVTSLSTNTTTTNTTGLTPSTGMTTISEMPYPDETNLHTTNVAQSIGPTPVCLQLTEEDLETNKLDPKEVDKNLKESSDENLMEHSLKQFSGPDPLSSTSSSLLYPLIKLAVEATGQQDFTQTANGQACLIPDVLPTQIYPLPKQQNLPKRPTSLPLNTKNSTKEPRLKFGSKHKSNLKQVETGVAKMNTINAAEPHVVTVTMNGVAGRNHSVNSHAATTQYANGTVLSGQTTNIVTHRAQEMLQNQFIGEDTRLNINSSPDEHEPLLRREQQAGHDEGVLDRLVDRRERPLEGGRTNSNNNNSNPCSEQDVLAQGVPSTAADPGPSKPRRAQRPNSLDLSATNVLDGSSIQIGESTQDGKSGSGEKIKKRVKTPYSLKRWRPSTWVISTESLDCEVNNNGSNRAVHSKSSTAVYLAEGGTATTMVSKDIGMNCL
Chain of 5'-AMP-activated protein kinase catalytic subunit alpha-2 (Homo sapiens) (P54646 whole entry, looked up): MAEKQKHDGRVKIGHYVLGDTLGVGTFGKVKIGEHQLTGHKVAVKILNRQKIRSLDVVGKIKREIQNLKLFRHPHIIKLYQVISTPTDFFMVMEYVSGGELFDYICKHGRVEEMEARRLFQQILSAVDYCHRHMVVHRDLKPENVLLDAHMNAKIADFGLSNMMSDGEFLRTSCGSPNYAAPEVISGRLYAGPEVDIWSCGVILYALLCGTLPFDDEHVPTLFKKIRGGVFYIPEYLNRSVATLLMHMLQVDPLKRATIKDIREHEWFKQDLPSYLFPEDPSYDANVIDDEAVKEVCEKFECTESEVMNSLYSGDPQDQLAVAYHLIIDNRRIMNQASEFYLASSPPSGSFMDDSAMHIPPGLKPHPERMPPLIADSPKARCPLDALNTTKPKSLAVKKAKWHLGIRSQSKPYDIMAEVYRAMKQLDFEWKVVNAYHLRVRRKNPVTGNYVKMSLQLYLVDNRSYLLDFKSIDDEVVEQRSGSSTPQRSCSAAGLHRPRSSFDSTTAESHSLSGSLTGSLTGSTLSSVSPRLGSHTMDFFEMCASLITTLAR
Chain of Dual specificity mitogen-activated protein kinase kinase 4 (Mus musculus) (P47809 whole entry): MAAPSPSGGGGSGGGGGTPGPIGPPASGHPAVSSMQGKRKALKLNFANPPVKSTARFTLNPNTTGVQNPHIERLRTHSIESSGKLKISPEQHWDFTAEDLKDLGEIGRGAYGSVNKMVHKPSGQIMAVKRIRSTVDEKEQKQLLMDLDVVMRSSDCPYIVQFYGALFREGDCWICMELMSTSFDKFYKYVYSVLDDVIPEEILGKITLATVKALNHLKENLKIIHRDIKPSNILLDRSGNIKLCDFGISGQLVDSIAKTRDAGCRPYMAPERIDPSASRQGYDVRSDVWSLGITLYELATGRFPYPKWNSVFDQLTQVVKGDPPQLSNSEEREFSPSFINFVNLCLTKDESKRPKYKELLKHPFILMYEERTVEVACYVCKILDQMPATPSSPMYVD

With `Cc1ccc(NC(=O)C2(C(=O)Nc3ccc(Nc4ncc(F)c(-c5cc(F)c6nc(C)n(C(C)C)c6c5)n4)cc3)CC2)cc1`, the inhibition (commonly the drop in the measured response relative to a control, in per cent) in [1] stood at 77%; in data set [2], 26%; in data set [3], 62%; in data set [4], 12%; in [6] it was 59%; in data set [7], 97%. The inhibition turned out to be 8% in [10]; 66% in [11]; 78% in data set [13]; 0% in [15]; 11% in [16]; 27% in [17]. The pIC50 (commonly −log10 of the IC50, conventionally taken in molar units) in data set [5] is 7.34. In addition, the Activity result in data set [8] and in data set [9] was “Non-Toxic” throughout. Besides, the result in the data set with HeLa and in the data set on SiHa [14] was Active. Besides, the Vd – broadly, the apparent volume that relates the amount in the body to the concentration in plasma or blood – in data set [12] is 2 L/kg.
Take `COc1cc2nccc(Oc3ccc(NC(=O)C4(C(=O)Nc5ccc(F)cc5)CC4)cc3)c2cc1OC` [CABOZANTINIB]: the result with MDA-MB-231 and in the data set with T47D was Active. Moreover, in the data set on SiHa [18], the inhibition result was “Active”.

Values taken from ChEMBL document CHEMBL4406821, “Novel dual inhibitors targeting CDK4 and VEGFR2 synergistically suppressed cancer progression and angiogenesis” (Eur J Med Chem, 2019).
